Assay results from different studies.
Compare with care: the assays were run in different laboratories.
BRD9: Bromodomain-containing protein 9 (BRD9, Homo sapiens, UniProt Q9H8M2)
PIP4K2A: Phosphatidylinositol 5-phosphate 4-kinase type-2 alpha (PIP4K2A, Homo sapiens, UniProt P48426)

Structure (SMILES)	target	test	setting	measurement	result
COc1cc(-c2cc(C(C)=O)n3ccccc23)c(OC)cc1C(C)=O	BRD9	thermal stability, DSF	200 µM	ΔTm	7.5 °C
CCCC[C@H](NC(C)=O)C(=O)N[C@H]1CC(=O)NCCCC[C@@H](C(=O)N2CCC[C@@H]2C(=O)N[C@@H](C(=O)N2CCC[C@@H]2C(N)=O)C(C)C)NC(=O)[C@H](Cc2c[nH]c3ccccc23)NC(=O)[C@H](CCCNC(=N)N)NC(=O)[C@@H](Cc2ccccc2)NC(=O)[C@@H]2CCCN2C1=O	Melanocortin receptor 5 (MC5R, Homo sapiens, UniProt P33032)	cAMP, agonist	–	Emax	102%
C1=C/COCc2cc(ccc2OCCN2CCCC2)Nc2nccc(n2)-c2cccc(c2)COC/1	Bone morphogenetic protein receptor type-1A (BMPR1A, Homo sapiens, UniProt P36894)	binding	0.1 µM	remaining binding	89%
CCCCC(=O)Nc1ccc(-c2ccc3ncn(CCC)c(=O)c3c2)cn1	Activin receptor type-2A (ACVR2A, Homo sapiens, UniProt P27037)	binding, competition with immobilised ligand	0.5 µM	remaining binding	95%
CC(=O)ON=C1C=CC(=C(C#N)c2ccccc2)C=C1	Serine/threonine-protein kinase haspin (HASPIN, Homo sapiens, UniProt Q8TF76)	enzyme activity, inhibitor, ADP detection	20 µM	activity vs control	57%
C#Cc1cc(-c2cc(Nc3nc(N[C@@H](C)c4ccc(F)cn4)ncc3Cl)n[nH]2)ccc1C=O	G protein-coupled receptor kinase 6 (GRK6, Homo sapiens, UniProt P43250)	enzyme activity, inhibitor	0.2 µM	inhibition	18.9%
COc1cc(-c2cc(C(C)=O)n3ccccc23)c(OC)cc1C(=O)N1CCOCC1	BRD9	thermal stability, DSF	200 µM	ΔTm	13.8 °C
NC/C(=C\F)COc1cccc(Cn2c(=S)[nH]c(=O)c3[nH]cnc32)c1	Beta-2 adrenergic receptor (ADRB2, Homo sapiens, UniProt P07550)	ligand displacement, radioligand	10 µM	inhibition	< 50%
CCN1/C(=C/C(C)=O)Sc2ccc(F)cc21	Histamine H3 receptor (HRH3, Homo sapiens, UniProt Q9Y5N1)	ligand displacement, radioligand	10 µM	inhibition	0%
COc1cc(-c2cc(C(C)=O)n3ccccc23)cc(OC)c1CN(C)C	BRD9	thermal stability, DSF	200 µM	ΔTm	16.5 °C
COc1ccc2oc(-c3ccc4nc(N)oc4c3)c/c(=N\c3ccccc3NC(=O)CCN)c2c1	PIP4K2A	binding	1 µM	remaining binding	108%
CCC(=O)c1cc(-c2cc(OC)c(Cn3ccnc3)c(OC)c2)c2ccccn12	BRD9	thermal stability, DSF	200 µM	ΔTm	9.8 °C
Cc1cc(O)c(-c2ccc([C@@H](C)CN(C)C)cc2)c2c1[nH]c(=O)c1sccc12	PIP4K2A	enzyme activity, inhibitor	0.1 µM	inhibition	-0.0609%
COc1cc(-c2cc(C(C)=O)n3ccccc23)c(OC)cc1Cn1ccnc1	BRD9	thermal stability, DSF	200 µM	ΔTm	11.8 °C
Cc1ncc(-c2cc3cc(-c4c(C)ccc(O)c4C)cnc3[nH]2)cn1	Membrane-associated tyrosine- and threonine-specific cdc2-inhibitory kinase (PKMYT1, Homo sapiens, UniProt Q99640)	cell-free assay, TR-FRET	3.333 µM	inhibition	104%
